This is an account of results in ChEMBL document CHEMBL1125359, “omega-[(4,6-Diphenyl-2-pyridyl)oxy]alkanoic acid derivatives: a new family of potent and orally active LTB4 antagonists” (J Med Chem, 1992).

The target of test [1] is T1, Leukotriene B4 receptor 1 (Homo sapiens, UniProt Q15722). Kind of test: Inhibition of [3H]-LTB4 binding to Leukotriene B4 receptor in the human polymorphonuclear leukocytes. In short, it runs like this: (§1)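 PMNs from normal donors' peripheral blood, isolated by dextran T500 sedimentation, Ficoll-Hypaque centrifugation and hypotonic lysis. Cells incubated with 0.5 nM [3H]LTB4 (173 Ci/mmol) for 15 min at 0 °C across a range of compound concentrations. Percent inhibition of specific binding measured; IC50 derived graphically, mean of three replicates, mostly on one cell preparation.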
T1 sequence (Q15722 whole entry): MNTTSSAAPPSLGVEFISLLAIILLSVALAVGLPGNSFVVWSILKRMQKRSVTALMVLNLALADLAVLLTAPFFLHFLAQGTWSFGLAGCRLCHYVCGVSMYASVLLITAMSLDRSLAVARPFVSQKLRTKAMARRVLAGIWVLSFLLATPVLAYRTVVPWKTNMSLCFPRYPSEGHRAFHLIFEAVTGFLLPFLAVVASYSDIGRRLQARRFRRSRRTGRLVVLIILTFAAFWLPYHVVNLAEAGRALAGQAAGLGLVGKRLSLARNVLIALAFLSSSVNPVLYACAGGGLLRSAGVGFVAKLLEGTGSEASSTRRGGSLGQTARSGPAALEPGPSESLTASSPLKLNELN

Test [2] addresses T1, Leukotriene B4 receptor 1. Kind of test: Inhibition of LTB4-induced elastase release in human polymorphonuclear leukocytes. It is filed as functional, cell-based.
Test [3] deals with T1, Leukotriene B4 receptor 1. The test is described as follows: Inhibition of [3H]LTB4 binding to Leukotriene B4 receptor of human polymorphonuclear leukocytes. In short, it runs like this:
as §1

The target in test [4] is Leukotriene B4 receptor 1 (Cavia porcellus). The test is described as follows: Inhibition of [3H]LTB4 binding to Leukotriene B4 receptor in the guinea pig spleen membranes.

The structures appear in SMILES notation.

The term IC50 denotes the concentration at which inhibition is half-maximal. High values mean a need for much substance, low ones inhibition by little substance. Take `CC(CCCCOc1cc(-c2ccc3c(c2)OCO3)cc(-c2ccccc2)n1)C(=O)O` (centres undefined): the results for the IC50 in test [1] and in test [2] were 6.6 nM and 120 nM, respectively.
As for `O=C(O)CCCCCOc1cc(-c2ccc3c(c2)OCO3)cc(-c2ccccc2)n1`, the IC50 in test [1] amounted to 6 nM; in test [2] it was 2000 nM.
In the case of `CC(CCCCOc1cc(-c2ccccc2)cc(-c2ccccc2Cl)n1)C(=O)O` (centres undefined), the IC50 in test [3] is 6 nM; in test [2], 40 nM.
As to `CC(CCCCOc1cc(-c2ccccc2)cc(-c2ccccc2F)n1)C(=O)O` (centres undefined), the IC50 stood at 18 nM in test [1] and 70 nM in test [2].
Turning to `NC(=O)CCCCCOc1cc(-c2ccccc2)cc(-c2ccccc2)n1`, the IC50 in test [1] amounted to 150 nM.
Regarding `O=C(O)CCCCCOc1cc(-c2ccccc2Cl)cc(-c2ccccc2)n1`, in test [2], the IC50 is greater than 10000 nM.
As for `COC(=O)CCCCCOc1cc(-c2ccccc2)cc(-c2ccccc2)n1`, the IC50 in test [1] is 100 nM; in test [2] it was 1000 nM.
As to `O=C(O)CCCCOc1cc(-c2ccccc2)cc(-c2ccccc2)n1`, the IC50 was found to be 300 nM in test [1] and 20000 nM in test [2].
For the molecule `CC(C)(CCCCOc1cc(-c2ccccc2)cc(-c2ccccc2)n1)c1nnn[nH]1`, the IC50 in test [1] came to 20 nM; in test [2], 8 nM.
For `CC(C)(CCCCOc1cc(-c2ccc(N)cc2)cc(-c2ccccc2)n1)C(=O)O`, the IC50 in test [1] was 9.5 nM; in test [2], 15 nM.
For `CC(CCCCOc1cc(-c2ccc3c(c2)OCO3)cc(-c2ccccc2Cl)n1)C(=O)O` (centres undefined), the IC50 in test [1] and in test [2] was 12 nM throughout.
Regarding `CC(C)(CCCCCCOc1cc(-c2ccccc2)cc(-c2ccccc2)n1)C(=O)O`, the concentration for half-maximal inhibition (IC50) in test [1] was found to be 60 nM; in test [2] it was 100 nM.
The molecule `O=C(O)CCCCCOc1cc(-c2ccc(NC(=O)C(F)(F)F)cc2)cc(-c2ccccc2)n1` displayed an IC50 in test [2] greater than 10000 nM.
As to `CC(CCCCOc1cc(-c2ccccc2)cc(-c2ccccc2)n1)C(=O)O` (centres undefined), the IC50 in test [1] was 30 nM; in test [2], 22 nM.
Take `O=C(O)CCCCCOc1cc(-c2ccccc2)cc(-c2ccccc2)n1`: the 50% inhibitory concentration (IC50) in test [1] was determined as 30 nM; in test [2], 2000 nM.
For `O=C(O)CCCCCOc1cc(-c2ccccc2)cc(-c2ccc(F)cc2)n1`, the IC50 in test [1] is 30 nM; in test [2], greater than 10000 nM.
Consider `O=C(O)CCCCCOc1cc(-c2ccc([N+](=O)[O-])cc2)cc(-c2ccccc2)n1`, for which the IC50 in test [1] came to 600 nM.
With `COc1ccc(/C=C/CCCCOc2ccc(C(=O)c3cccc(C(=O)O)c3)cc2CCC(=O)O)cc1`, the IC50 came to 1000 nM in test [2] and 2 nM in test [4].
For the molecule `O=C(O)CCCCCCOc1cc(-c2ccccc2)cc(-c2ccccc2)n1`, the IC50 in test [1] was 15 nM; in test [2], 2500 nM.
